Results on twelve molecules are retold here after ChEMBL document CHEMBL1145089, “Development of water-soluble prodrugs of the HIV-1 protease inhibitor KNI-727: importance of the conversion time for higher gastrointestinal absorption of prodrugs based on spontaneous chemical cleavage” (J Med Chem, 2003).

Series [1] can be described thus: In vitro half life at pH 7.4 and 37 degrees C. Particulars: buffer. In kind it is ADME. A digest of the protocol: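 Prodrug, added as 0.5 mM DMSO stock (10 μL into 1 mL), incubated in PBS pH 7.4 at 37 °C. Release of parent drug followed by RP-HPLC. t1/2 is the time to 50% release of parent drug. Means ± SEM of three experiments.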
Series [2] is described as follows: Area under curve (AUC) was determined. In kind it is ADME. Details: concentration or dose not given beside the values. A digest of the protocol: (§1)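 Male Sprague–Dawley rats (240–300 g, n = 5 or 3), fasted overnight, given the agent intraduodenally via duodenal cannula at a dose equivalent to 10 mg/kg parent drug, in 50% PEG (8000) or saline, 1 mL/kg. Arterial blood taken at 5 min–8 h. Plasma was ethyl acetate extracted and the parent drug quantified by RP-HPLC (UV 202 nm). Cmax/Tmax from mean profiles; AUC0–8 by linear trapezoidal rule.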

Series [3] is described as follows: C max was determined. The class given is ADME, organism-based. Conditions: in vivo. A digest of the protocol:
as §1

Series [4] in a line: Bioavailability. The class given is ADME, organism-based. Particulars: eutheria, in vivo. A digest of the protocol: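 Rat intraduodenal dosing (dose equivalent to 10 mg/kg parent drug, 50% PEG or saline, 1 mL/kg). Plasma parent drug measured by RP-HPLC over 8 h. Bioavailability is the ratio of mean AUC0–8 (×10) against intravenous parent drug at 1 mg/kg in ethanol cosolvent via femoral vein (n = 2).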

Series [5] is described as follows: T max was determined. In kind it is ADME. In outline:
as §1

A word on the half-life: it is the time needed for the level to fall by half in the phase considered. The term AUC denotes the area under the concentration-time curve, a measure of exposure. A word on the Cmax: it is the peak of the concentration-time curve. Usually bioavailability stands for the share of a dose that reaches the circulation, judged against a reference dose that is usually intravenous. The Tmax is the time at which the peak concentration occurs.

Regarding `Cc1cccc(C)c1OCC(=O)N[C@@H](Cc1ccccc1)[C@H](OC(=O)CCC(=O)NCc1ccccn1)C(=O)N1CSC(C)(C)[C@H]1C(=O)NC(C)(C)C.Cl`, the half-life in series [1] was 48.5 min.
Take `Cc1cccc(C)c1OCC(=O)N[C@@H](Cc1ccccc1)[C@H](OC(=O)CCC(=O)NCc1ccncc1)C(=O)N1CSC(C)(C)[C@H]1C(=O)NC(C)(C)C.Cl`: the half-life in series [1] came out at 34.9 min. Besides, the AUC in series [2] turned out to be 6.57 µg·h/mL. For the same molecule, the Cmax in series [3] worked out at 1.62 µg/mL. This molecule returned a bioavailability in series [4] of 29%. Further, the Tmax in series [5] is 30 min.
In the same order, the values of `Cc1cccc(C)c1OCC(=O)N[C@@H](Cc1ccccc1)[C@H](OC(=O)CCC(=O)NCCN1CCOCC1)C(=O)N1CSC(C)(C)[C@H]1C(=O)NC(C)(C)C.Cl` are 40.3 min, 5.25 µg·h/mL, 1.89 µg/mL, 23.1% and 30 min.
In the same order, the values of `Cc1cccc(C)c1OCC(=O)N[C@@H](Cc1ccccc1)[C@H](OC(=O)CCCC(=O)NCCN1CCOCC1)C(=O)N1CSC(C)(C)[C@H]1C(=O)NC(C)(C)C.Cl` are 2060 min, 1.23 µg·h/mL, 0.48 µg/mL, 5.4% and 30 min.
In the same order, the values of `Cc1cccc(C)c1OCC(=O)N[C@@H](Cc1ccccc1)[C@H](OC(=O)CCC(=O)NCc1cccnc1)C(=O)N1CSC(C)(C)[C@H]1C(=O)NC(C)(C)C.Cl` are 35.4 min, 6 µg·h/mL, 1.37 µg/mL, 26.4% and 30 min.
`Cc1cccc(C)c1OCC(=O)N[C@@H](Cc1ccccc1)[C@H](OC(=O)CCC(=O)NCCN1CCCCC1)C(=O)N1CSC(C)(C)[C@H]1C(=O)NC(C)(C)C.Cl` displayed a half-life in series [1] of 3.6 min.
Still for that read-out and setting: next, `CCCNC(=O)CCC(=O)O[C@H](C(=O)N1CSC(C)(C)[C@H]1C(=O)NC(C)(C)C)[C@H](Cc1ccccc1)NC(=O)COc1c(C)cccc1C`: 922 min.
With `Cc1cccc(C)c1OCC(=O)N[C@@H](Cc1ccccc1)[C@H](OC(=O)CCC(=O)NCCN)C(=O)N1CSC(C)(C)[C@H]1C(=O)NC(C)(C)C.Cl`, in series [1], the half-life was determined as 12.7 min. Also, the AUC in series [2] stood at 3.98 µg·h/mL. The molecule further had a Cmax in series [3] of 0.65 µg/mL. Also, the bioavailability in series [4] was 17.5%. For the same molecule, in series [5], the Tmax was 240 min.
The matching figures for `Cc1cccc(C)c1OCC(=O)N[C@@H](Cc1ccccc1)[C@H](OC(=O)CCC(=O)NCCCN1CCOCC1)C(=O)N1CSC(C)(C)[C@H]1C(=O)NC(C)(C)C.Cl`: 79.5 min, 1.57 µg·h/mL, 0.41 µg/mL, 6.9% and 30 min.
In series [2], `Cc1cccc(C)c1OCC(=O)N[C@@H](Cc1ccccc1)[C@H](O)C(=O)N1CSC(C)(C)[C@H]1C(=O)NC(C)(C)C` had an AUC of 3.58 µg·h/mL. In addition, in series [3], the peak level (Cmax) was 1.23 µg/mL. The bioavailability in series [4] came out at 15.8%. Besides, the Tmax in series [5] was 5 min.
`Cc1cccc(C)c1OCC(=O)N[C@@H](Cc1ccccc1)[C@H](OC(=O)CCC(=O)NCCN1CCCC1)C(=O)N1CSC(C)(C)[C@H]1C(=O)NC(C)(C)C.Cl` gave a half-life in series [1] of 7.9 min. The molecule also yielded an AUC in series [2] of 3.65 µg·h/mL. Besides, the Cmax in series [3] is 0.84 µg/mL. The molecule also registered a bioavailability in series [4] of 16.1%. The Tmax in series [5] is 15 min.
With `Cc1cccc(C)c1OCC(=O)N[C@@H](Cc1ccccc1)[C@H](OC(=O)CCCC(=O)NCCN)C(=O)N1CSC(C)(C)[C@H]1C(=O)NC(C)(C)C.Cl`, in series [1], the half-life was found to be 1240 min. Also, in series [2], the AUC came out at 2.13 µg·h/mL. The molecule further showed a Cmax in series [3] of 0.46 µg/mL. Besides, the bioavailability in series [4] amounted to 9.4%. In addition, the Tmax in series [5] is 60 min.
